Measurements taken from ChEMBL document CHEMBL3580647, “Discovery of potent indenoisoquinoline topoisomerase I poisons lacking the 3-nitro toxicophore” (J Med Chem, 2015).

How the values were obtained:
[1] = Growth inhibition of human NCI60 cells assessed as cell growth at 10 uM; type: functional; conditions: read-out: Activity
Summary of the method: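 NCI-60 single-dose screen at 10 μM across ~60 human cancer cell lines. Reported as growth percent relative to vehicle-treated control, averaged over all lines tested as a mean growth percent.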

[2] = target: T1, DNA topoisomerase 1 (Homo sapiens) (UniProt P11387); experiment: Inhibition of recombinant topoisomerase 1 (unknown origin) assessed as DNA cleavage using 3'-[32P]-labeled 117-bp DNA oligonucleotide at 1 uM by PAGE assay; parameters: Activity: scale not given: the % may be the effect or the level left
T1 sequence (whole entry): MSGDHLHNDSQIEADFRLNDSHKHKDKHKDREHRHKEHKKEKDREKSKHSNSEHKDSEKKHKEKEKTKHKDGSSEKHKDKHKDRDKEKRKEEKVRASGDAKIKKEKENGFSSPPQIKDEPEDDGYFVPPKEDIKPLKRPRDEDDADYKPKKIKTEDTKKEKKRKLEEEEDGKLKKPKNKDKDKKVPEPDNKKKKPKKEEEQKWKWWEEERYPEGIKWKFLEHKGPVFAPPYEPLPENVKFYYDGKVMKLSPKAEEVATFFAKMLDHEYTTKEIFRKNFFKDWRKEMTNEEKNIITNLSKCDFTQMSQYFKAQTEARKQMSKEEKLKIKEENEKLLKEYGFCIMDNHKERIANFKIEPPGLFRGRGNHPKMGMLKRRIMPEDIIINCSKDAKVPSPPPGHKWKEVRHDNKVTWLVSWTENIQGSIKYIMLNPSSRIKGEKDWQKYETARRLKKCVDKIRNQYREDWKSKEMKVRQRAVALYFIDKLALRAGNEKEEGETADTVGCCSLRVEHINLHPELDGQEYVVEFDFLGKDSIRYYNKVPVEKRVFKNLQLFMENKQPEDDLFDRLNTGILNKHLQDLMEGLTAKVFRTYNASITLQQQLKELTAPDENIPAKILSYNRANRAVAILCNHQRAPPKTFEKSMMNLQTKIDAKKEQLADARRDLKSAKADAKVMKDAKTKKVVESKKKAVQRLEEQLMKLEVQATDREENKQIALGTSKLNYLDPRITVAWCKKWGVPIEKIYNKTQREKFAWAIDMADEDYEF
Summary of the method: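 Approx. 2 nM 3′-[³²P]-labeled double-stranded DNA incubated with recombinant Top1 and compound at 0.1, 1, 10 or 100 μM for 20 min at 25 °C. Stopped with 0.5% SDS and run on a denaturing gel. […] Run twice.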

[3] = tested on: MCF7; experiment: Growth inhibition of human MCF7 cells by five-dose growth inhibition assay; type: functional
[4] = tested on: HCT-116; experiment: Growth inhibition of human HCT116 cells by five-dose growth inhibition assay; type: functional
[5] = Growth inhibition of human SF539 cells by five-dose growth inhibition assay; type: functional; conditions: SF-539
[6] = tested on: SN12C; experiment: Growth inhibition of human SN12C cells by five-dose growth inhibition assay; type: functional
[7] = tested on: HOP-62; experiment: Growth inhibition of human HOP62 cells by five-dose growth inhibition assay; type: functional
[8] = tested on: OVCAR-3; experiment: Growth inhibition of human OVCAR3 cells by five-dose growth inhibition assay; type: functional
[9] = tested on: UACC-62; experiment: Growth inhibition of human UACC62 cells by five-dose growth inhibition assay; type: functional
[10] = tested on: DU-145; experiment: Growth inhibition of human DU145 cells by five-dose growth inhibition assay; type: functional

Row | Compound | growth at 10 µM [1] | Activity [2] | GI50 [3] | GI50 [4] | GI50 [5] | GI50 [6] | GI50 [7] | GI50 [8] | GI50 [9] | GI50 [10]
1 | O=C1c2ccccc2-c2c1c1ccncc1c(=O)n2CCCn1ccnc1 | 47.5% | 20% |  |  |  |  |  |  |  | 
2 | O=C1c2ccccc2-c2c1c1ccc(C(F)(F)F)cc1c(=O)n2C[C@H](O)CO | 52.2% | 20% |  |  |  |  |  |  |  | 
3 | CS(=O)(=O)c1ccc2c3c(n(C[C@H](O)CO)c(=O)c2c1)-c1ccccc1C3=O | 96.7% | 50% |  |  |  |  |  |  |  | 
4 | O=C1c2ccccc2-c2c1c1ccc([N+](=O)[O-])cc1c(=O)n2CCCn1ccnc1 |  | 100% | 2170 nM |  |  |  |  |  |  | 
5 | O=C1c2ccccc2-c2c1c1ccc(Br)cc1c(=O)n2CCCN1CCOCC1 | 84% | 75% |  |  |  |  |  |  |  | 
6 | O=C1c2ccccc2-c2c1c1cc(C(F)(F)F)ccc1c(=O)n2C[C@H](O)CO | 82.7% | 20% |  |  |  |  |  |  |  | 
7 | CC[C@@]1(O)C(=O)OCc2c1cc1n(c2=O)Cc2cc3c(CN(C)C)c(O)ccc3nc2-1 [TOPOTECAN] |  | 100% |  | 30 nM | 10 nM | 20 nM |  |  |  | 
8 | CSc1ccc2c3c(n(C[C@H](O)CO)c(=O)c2c1)-c1ccccc1C3=O | 39.7% | 20% | 427 nM | 741 nM | 2340 nM | 1950 nM | 1820 nM | 4.37 µM | 1380 nM | 2510 nM
9 | N#Cc1ccc2c3c(n(C[C@H](O)CO)c(=O)c2c1)-c1ccccc1C3=O | 42.6% | 20% |  |  |  |  |  |  |  | 
10 | O=C1c2ccccc2-c2c1c1ccc(Br)cc1c(=O)n2C[C@H](O)CO | 46.8% | 50% |  |  |  |  |  |  |  | 
11 | O=C1c2ccccc2-c2c1c1ccc(Br)cc1c(=O)n2CCCn1ccnc1 | 27.3% | 50% | 191 nM | 251 nM | 676 nM | 468 nM | 513 nM | 3.31 µM | 427 nM | 676 nM
12 | O=C1c2ccccc2-c2c1c1ccc(I)cc1c(=O)n2CCCn1ccnc1 | 43.5% | 50% | 74 nM | 200 nM | 550 nM | 708 nM | 437 nM | 3.89 µM | 2290 nM | 603 nM
13 | O=C1c2ccccc2-c2c1c1ccc(Cl)cc1c(=O)n2C[C@H](O)CO | 14.5% | 50% | 257 nM | 437 nM | 417 nM | 977 nM | 692 nM | 2.24 µM | 398 nM | 2090 nM
14 | N#Cc1ccc2c3c(n(CCCn4ccnc4)c(=O)c2c1)-c1ccccc1C3=O | 41.1% | 50% | 33 nM | 112 nM | 501 nM | 575 nM | 537 nM | 4.68 µM | 407 nM | 562 nM
15 | O=C1c2ccccc2-c2c1c1ccc([N+](=O)[O-])cc1c(=O)n2CCCN1CCOCC1 |  | 70% |  |  |  |  |  |  |  | 
16 | CN(C)CCCn1c2c(c3ccncc3c1=O)C(=O)c1ccccc1-2 |  | 50% | 331 nM |  | 708 nM | 955 nM |  |  |  | 977 nM
17 | CSc1ccc2c3c(n(CCCn4ccnc4)c(=O)c2c1)-c1ccccc1C3=O | 42.6% | 20% |  |  |  |  |  |  |  | 
18 | COC(=O)c1ccc2c3c(n(CCCN4CCOCC4)c(=O)c2c1)-c1ccccc1C3=O | 87.5% | 20% |  |  |  |  |  |  |  | 
19 | N#Cc1ccc2c3c(n(CCCN4CCOCC4)c(=O)c2c1)-c1ccccc1C3=O | 102% | 50% |  |  |  |  |  |  |  | 
20 | O=C1c2ccccc2-c2c1c1cc(C(F)(F)F)ccc1c(=O)n2CCCn1ccnc1 | 49.3% | 20% |  |  |  |  |  |  |  | 
21 | O=C1c2ccccc2-c2c1c1ccc(F)cc1c(=O)n2C[C@H](O)CO | 61.1% | 50% |  |  |  |  |  |  |  | 
22 | O=C1c2ccccc2-c2c1c1ccc([N+](=O)[O-])cc1c(=O)n2C[C@H](O)CO |  | 100% |  |  |  |  |  |  |  | 
23 | CS(=O)(=O)c1ccc2c3c(n(CCCn4ccnc4)c(=O)c2c1)-c1ccccc1C3=O | 59.4% | 50% |  |  |  |  |  |  |  | 
